The array DNA melting data of Ke et al. (doi:10.1101/2024.01.08.574731)

Columns and labels:
[1] = melting temperature; fluorescence melt of hairpins on a sequencing array, two-state fit, raised by 9.35 °C to match UV melts; conditions: sodium 0.088 M
Method in brief: (§1)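 Cy3 fluorescence of library hairpins on a sequenced MiSeq flow cell, with annealed Cy3 and quencher oligos, was imaged in 50 mM Na-HEPES pH 8.0, 25 mM NaCl in 2.5 °C steps up to 60 °C. Signals were normalised to pre-quench Cy3 and to control variants. Melting temperature and folding enthalpy came from bootstrapped two-state fits, inverse-variance combined over four replicates. Fitted temperatures were raised by 9.35 °C to match UV melts.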

[2] = folding enthalpy; higher = less favourable; fluorescence melt of hairpins on a sequencing array, two-state fit; conditions: sodium 0.088 M
Method in brief: as §1

Sequence	Tm [1]	folding enthalpy [2]
GATCGGAGAGCCGATC ((((((....))))))	54.8 °C	-30.3 kcal/mol
GATCGGAGCCCCGATC ((((((....))))))	54.7 °C	-32.6 kcal/mol
GATCGGAGCGCCGATC ((((((....))))))	55 °C	-31.4 kcal/mol
GATCGGAGTACCGATC ((((((....))))))	57.5 °C	-37.9 kcal/mol
GATCGGATACCGATC ((((((...))))))	56.6 °C	-36.4 kcal/mol
GATCGGATGCCGATC ((((((...))))))	63 °C	-19 kcal/mol
GATCGGATGGCCGATC ((((((....))))))	56.1 °C	-29.9 kcal/mol
GATCGGATTGCCGATC ((((((....))))))	55 °C	-28.7 kcal/mol
GATCGGCAGGCCGATC ((((((....))))))	66.8 °C	-34.9 kcal/mol
GATCGGCCAACCGATC ((((((....))))))	55.8 °C	-38.4 kcal/mol
GATCGGCCACCGATC ((((((...))))))	55.1 °C	-31.7 kcal/mol
GATCGGCCAGCCGATC ((((((....))))))	65.9 °C	-36.8 kcal/mol
GATCGGCCCGCCGATC ((((((....))))))	68.3 °C	-43.9 kcal/mol
GATCGGCCTACCGATC ((((((....))))))	57.9 °C	-36.5 kcal/mol
GATCGGCGAAAGCCTATC (((.(((....))).)))	39.9 °C	-19.2 kcal/mol
GATCGGCGTTCCGATC ((((((....))))))	56.3 °C	-39.3 kcal/mol
GATCGGCTATCCGATC ((((((....))))))	55.8 °C	-38.4 kcal/mol
GATCGGCTCTCCGATC ((((((....))))))	55.4 °C	-47.3 kcal/mol
GATCGGCTTCCCGATC ((((((....))))))	56.4 °C	-35.5 kcal/mol
GATCGGGACACCGATC ((((((....))))))	66 °C	-38.4 kcal/mol
GATCGGGAGCCGATC ((((((...))))))	53.7 °C	-22 kcal/mol
GATCGGGATTCCGATC ((((((....))))))	57.5 °C	-39.7 kcal/mol
GATCGGGCACCCGATC ((((((....))))))	64.6 °C	-39.9 kcal/mol
GATCGGGCATCCGATC ((((((....))))))	63.3 °C	-41.9 kcal/mol

Sequence	Tm [1]	folding enthalpy [2]
GATCGGGCCGCCGATC ((((((....))))))	59.1 °C	-37.2 kcal/mol
GATCGGGCTTCCGATC ((((((....))))))	59.4 °C	-41.2 kcal/mol
GATCGGGGAAACCCAATC (((.(((....))).)))	32.8 °C	-20.8 kcal/mol
GATCGGGTACCGATC ((((((...))))))	67.5 °C	-44.7 kcal/mol
GATCGGGTTCCCGATC ((((((....))))))	62.8 °C	-42.5 kcal/mol
GATCGGGTTCCGATC ((((((...))))))	56.8 °C	-39.1 kcal/mol
GATCGGTACTCCGATC ((((((....))))))	59.3 °C	-38.3 kcal/mol
GATCGGTCACCCGATC ((((((....))))))	56.4 °C	-31.4 kcal/mol
GATCGGTCATCCGATC ((((((....))))))	59.4 °C	-39.7 kcal/mol
GATCGGTCCCCGATC ((((((...))))))	57.4 °C	-44.8 kcal/mol
GATCGGTCGCCCGATC ((((((....))))))	57.4 °C	-54.5 kcal/mol
GATCGGTCGTCCGATC ((((((....))))))	60.2 °C	-40.9 kcal/mol
GATCGGTGCCCGATC ((((((...))))))	58 °C	-40.8 kcal/mol
GATCGGTGCTCCGATC ((((((....))))))	57.9 °C	-40.8 kcal/mol
GATCGGTGGCCGATC ((((((...))))))	55.9 °C	-33.8 kcal/mol
GATCGGTTACCGATC ((((((...))))))	59.3 °C	-36.1 kcal/mol
GATCGGTTGGCCGATC ((((((....))))))	60.9 °C	-42 kcal/mol
GATCGGTTTCCCGATC ((((((....))))))	57.1 °C	-40.4 kcal/mol
GATCGTAAATACGATC ((((((....))))))	53 °C	-38.9 kcal/mol
GATCGTAAGCACGATC ((((((....))))))	53.9 °C	-36.4 kcal/mol
GATCGTAATAACGATC ((((((....))))))	53.9 °C	-37 kcal/mol
GATCGTACCTACGATC ((((((....))))))	55.6 °C	-50.5 kcal/mol
GATCGTAGAGACGATC ((((((....))))))	51.9 °C	-25.4 kcal/mol
GATCGTAGCAACGATC ((((((....))))))	54.7 °C	-38.6 kcal/mol

Sequence	Tm [1]	folding enthalpy [2]
GATCGTAGTCACGATC ((((((....))))))	54.1 °C	-36.1 kcal/mol
GATCGTATACACGATC ((((((....))))))	53.9 °C	-38.4 kcal/mol
GATCGTATCGACGATC ((((((....))))))	55.2 °C	-35 kcal/mol
GATCGTATGACGATC ((((((...))))))	55.6 °C	-34 kcal/mol
GATCGTATGCACGATC ((((((....))))))	54.5 °C	-26.1 kcal/mol
GATCGTATTAACGATC ((((((....))))))	55.9 °C	-37.1 kcal/mol
GATCGTATTTACGATC ((((((....))))))	57.6 °C	-42.5 kcal/mol
GATCGTCAAGACGATC ((((((....))))))	58.7 °C	-37.5 kcal/mol
GATCGTCACAACGATC ((((((....))))))	56.9 °C	-39.3 kcal/mol
GATCGTCACGACGATC ((((((....))))))	57.8 °C	-43.1 kcal/mol
GATCGTCAGAACGATC ((((((....))))))	55.1 °C	-35.2 kcal/mol
GATCGTCAGGACGATC ((((((....))))))	58.3 °C	-45.6 kcal/mol
GATCGTCCACACGATC ((((((....))))))	53.9 °C	-34.7 kcal/mol
GATCGTCCGGACGATC ((((((....))))))	62.8 °C	-52.6 kcal/mol
GATCGTCGAAACGATC ((((((....))))))	53.5 °C	-38.3 kcal/mol
GATCGTCGAACGATC ((((((...))))))	53.1 °C	-33.9 kcal/mol
GATCGTCGACACGATC ((((((....))))))	52.2 °C	-43.9 kcal/mol
GATCGTCGCTACGATC ((((((....))))))	55 °C	-41.6 kcal/mol
GATCGTCGGTACGATC ((((((....))))))	53.8 °C	-27.3 kcal/mol
GATCGTCGTAACGATC ((((((....))))))	57.1 °C	-48.4 kcal/mol
GATCGTCTCACGATC ((((((...))))))	57.4 °C	-40.6 kcal/mol
GATCGTCTGACGATC ((((((...))))))	54 °C	-51.7 kcal/mol
GATCGTCTTACGATC ((((((...))))))	57.1 °C	-34.8 kcal/mol
GATCGTGACAACGATC ((((((....))))))	63.5 °C	-38.4 kcal/mol

Sequence	Tm [1]	folding enthalpy [2]
GATCGTGAGAACGATC ((((((....))))))	59.3 °C	-31.5 kcal/mol
GATCGTGAGTACGATC ((((((....))))))	54 °C	-31.4 kcal/mol
GATCGTGCAGACGATC ((((((....))))))	58.9 °C	-40.9 kcal/mol
GATCGTGCTAACGATC ((((((....))))))	66.3 °C	-37.7 kcal/mol
GATCGTGGACACGATC ((((((....))))))	65.6 °C	-40.2 kcal/mol
GATCGTGGCGACGATC ((((((....))))))	61.4 °C	-29.9 kcal/mol
GATCGTGGTCACGATC ((((((....))))))	57.7 °C	-41.9 kcal/mol
GATCGTGTGAACGATC ((((((....))))))	62.7 °C	-39.2 kcal/mol
GATCGTGTGGACGATC ((((((....))))))	55.7 °C	-38 kcal/mol
GATCGTTAACACGATC ((((((....))))))	52.3 °C	-37.9 kcal/mol
GATCGTTACAACGATC ((((((....))))))	57.3 °C	-39 kcal/mol
GATCGTTACGACGATC ((((((....))))))	57.1 °C	-39.9 kcal/mol
GATCGTTATAACGATC ((((((....))))))	56.7 °C	-40.1 kcal/mol
GATCGTTATTACGATC ((((((....))))))	56.1 °C	-39.8 kcal/mol
GATCGTTCAAACGATC ((((((....))))))	55 °C	-42.7 kcal/mol
GATCGTTCAACGATC ((((((...))))))	55.5 °C	-42 kcal/mol
GATCGTTCAGACGATC ((((((....))))))	55.6 °C	-38.9 kcal/mol
GATCGTTCCGACGATC ((((((....))))))	56.1 °C	-40.9 kcal/mol
GATCGTTCTAACGATC ((((((....))))))	57.3 °C	-39.7 kcal/mol
GATCGTTCTGACGATC ((((((....))))))	55.5 °C	-44.4 kcal/mol
GATCGTTCTTACGATC ((((((....))))))	56.3 °C	-40.6 kcal/mol
GATCGTTGTGACGATC ((((((....))))))	60.2 °C	-41 kcal/mol
GATCGTTTACACGATC ((((((....))))))	53.8 °C	-45.4 kcal/mol
GATCGTTTATACGATC ((((((....))))))	57.5 °C	-38.7 kcal/mol
